Reference: PMC11164094 (International Journal of Nanomedicine, 2024)
Converted amounts (≈) assume the structure as drawn.

Experiments:
HUA mice = assay: In vivo anti-hyperuricemia study; set-up: species or system KM mice; conditions: for serum UA level vs HUA group: gavage once daily, 5 mg/kg FEB, 10 mg/kg OBB, 1, 2, 4 mg/kg OBB-HP-β-CD SDDS
In short: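 KM mice (male, 20 ± 2 g, 4 weeks, SPF) were acclimatised ≥7 days at 24 ± 1°C, n = 10/group. Hyperuricemia was induced daily for 10 days with PO 300 mg/kg i.p. plus HX 300 mg/kg oral. Test compound was gavaged 1 h post-challenge, once daily for 7 days. Kidneys were taken 1 h after the last dose, fixed 24 h in 4% PFA, paraffin-embedded, sectioned at 4 μm, H&E-stained and blind-scored at 200× (n = 3).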

[1] = previous study; cited from earlier work
[2] = Pharmacokinetic study in rats; assay type: in vivo; conditions: male, Sprague Dawley, rat, blood, oral, 50 mg/kg
In short: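 Male Sprague Dawley rats (200–240 g) were fasted overnight with free water and dosed in groups of 6. Dose was 50 mg/kg test compound, given p.o. as raw material or as HP-β-CD supersaturated formulation, or i.v. as formulation. Heparinized orbital blood was drawn at 0.083–24 h. Acetonitrile protein precipitation with piperine internal standard; centrifuged 2000 ×g, 10 min; residue redissolved in methanol, filtered; HPLC.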

[3] = Solubility test of OBB in different dissolution media and excipient solutions; assay type: physicochemical; conditions: for Solubility: 25°C, shaken 24 h
In short: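 Excess test compound was added to each medium, with solid excipients made up as 25 mg/mL aqueous solutions. Samples were shaken at 90 rpm and 25°C for 24 h to reach equilibrium. They were then centrifuged (9000 ×g, 20 min), and the supernatant was filtered (0.22 µm), diluted and quantified by HPLC. HPLC used a C18 column with methanol-water 70:30 and 0.1% formic acid, isocratic at 1.0 mL/min, 30°C.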

[4] = Appearance and solubility of prepared samples in water; assay type: physicochemical
[5] = previous study; cited from earlier work; remark: listed apart in the source

| bioavailability [2] [%] | solubility at 24 h ([3]; artificial gastric fluid) [µg/mL] | Solubility ([3]; artificial intestinal fluid) | Solubility ([3]; water) | appearance after addition of water and sufficient stirring [4] | SMILES | renal histopathological damage (H&E) vs HUA group (HUA mice) | serum UA level vs HUA group (HUA mice) | safety profile [1] | anti-hyperuricemic activity [5] |
| --- | --- | --- | --- | --- | --- | --- | --- | --- | --- |
|  |  |  |  |  | Cc1nc(-c2ccc(OCC(C)C)c(C#N)c2)sc1C(=O)O [FEB, febuxostat, reference compound] | effectively ameliorated | significantly decreased |  |  |
| 1.55 | ~0.32 (≈ 0.911 µM) | completely insoluble | completely insoluble | remained cloudy | COc1ccc2cc3n(c(=O)c2c1OC)CCc1cc2c(cc1-3)OCO2 [OBB, Oxyberberine] | effectively ameliorated | significantly decreased | favorable safety profile | comparable to the first-line agent febuxostat |
